From publication PMC5955769 (ACS chemical neuroscience, 2018)

Experiments:
[1] = tested on: Nrf2; test: Neh2-luc SH-SY5Y cell-based reporter; details: for Nrf2 activity in Neh2-luciferase reporter assay (library screen): IRSF SMART library screen
In short: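 Luciferase reporter in SH-SY5Y cells carrying the Nrf2 Neh2 fusion (Neh2-luc). It is used to find agents that directly stabilize the Nrf2 transcription factor. Run as a screen of an approved and preclinical drug library, and as concentration-response testing of selected compounds. TBHQ was the reference Nrf2 activator.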

[2] = tested on: HIF-1α; test: ODD-luc SH-SY5Y cell reporter; type: cell-based; details: SH-SY5Y cells
In short: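 HIF-1α ODD-luciferase reporter in SH-SY5Y cells, run as concentration-response testing. The PHD inhibitor FG-4592 served as the HIF-activating control.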

| Compound | Nrf2 activity in Neh2-luciferase reporter assay (library screen) [1] | HIF-1α (ODD-luc) fold activation [2] [fold] | Nrf2 (Neh2-luc) fold activation ([1]; SH-SY5Y cells, fold increase in luminescence relative to vehicle control) [fold] |
| --- | --- | --- | --- |
| Nc1ccccc1NC(=O)c1ccc(CNC(=O)OCc2cccnc2)cc1 [entinostat] | completely inactive |  |  |
| O=C(/C=C/C#Cc1cccc(NS(=O)(=O)c2ccccc2)c1)NO [oxamflatin] | Nrf2 hits |  |  |
| CC(=O)Nc1ccc(C(=O)Nc2ccccc2N)cc1 [tacedinaline] | inactive |  |  |
| CN1CCc2c(c3ccccc3n2Cc2ccc(C(=O)NO)cc2)C1 [tubastatin] | Nrf2 hits | 2.4 |  |
| O=C(CCCCCCC(=O)Nc1ccccc1)NO [SAHA] | Nrf2 hits |  |  |
| CC(/C=C/C(=O)NO)=C\[C@@H](C)C(=O)c1ccc(N(C)C)cc1 [TSA] | Nrf2 hits |  |  |
| CC1(C)CNc2ccccc21 [3,3-dimethylindoline (III)] |  |  | 1.8 |
